Results as given in the M2OR odorant receptor database.

Columns and labels:
Details in all cases: stereoisomer not certain
UniProt Q8VGL0 = target: T1, UniProt Q8VGL0
T1 sequence (whole entry): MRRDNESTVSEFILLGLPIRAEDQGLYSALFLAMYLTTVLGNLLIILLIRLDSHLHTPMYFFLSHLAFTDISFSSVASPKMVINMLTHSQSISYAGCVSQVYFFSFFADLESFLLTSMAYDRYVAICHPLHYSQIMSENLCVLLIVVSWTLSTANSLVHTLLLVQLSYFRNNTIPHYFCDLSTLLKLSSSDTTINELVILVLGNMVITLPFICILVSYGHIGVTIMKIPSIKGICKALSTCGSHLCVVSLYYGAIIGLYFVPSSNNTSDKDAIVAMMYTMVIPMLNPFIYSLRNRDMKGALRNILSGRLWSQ
In short: (§1)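 Transient luciferase assays in mammalian cell lines were common, though methods varied by source. The values come from published papers and their supplementary material, with extra details from the original authors when needed. Responsive refers to a measured signal the original authors judged statistically different from baseline, and non-responsive (inactive) to the remainder.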

UniProt Q8VGU3 = target: T2, UniProt Q8VGU3
T2 sequence (whole entry): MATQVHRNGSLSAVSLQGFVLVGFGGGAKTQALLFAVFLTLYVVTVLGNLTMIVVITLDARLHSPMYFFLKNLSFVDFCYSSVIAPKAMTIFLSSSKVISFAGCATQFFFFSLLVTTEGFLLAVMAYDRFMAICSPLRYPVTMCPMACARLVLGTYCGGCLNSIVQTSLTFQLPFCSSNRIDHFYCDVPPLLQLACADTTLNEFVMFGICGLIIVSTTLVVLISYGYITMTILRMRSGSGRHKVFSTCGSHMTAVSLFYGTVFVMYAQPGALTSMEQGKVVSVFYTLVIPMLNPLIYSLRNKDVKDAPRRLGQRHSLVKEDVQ
In short: as §1

UniProt Q8VGV7 = target: T3, UniProt Q8VGV7
T3 sequence (whole entry): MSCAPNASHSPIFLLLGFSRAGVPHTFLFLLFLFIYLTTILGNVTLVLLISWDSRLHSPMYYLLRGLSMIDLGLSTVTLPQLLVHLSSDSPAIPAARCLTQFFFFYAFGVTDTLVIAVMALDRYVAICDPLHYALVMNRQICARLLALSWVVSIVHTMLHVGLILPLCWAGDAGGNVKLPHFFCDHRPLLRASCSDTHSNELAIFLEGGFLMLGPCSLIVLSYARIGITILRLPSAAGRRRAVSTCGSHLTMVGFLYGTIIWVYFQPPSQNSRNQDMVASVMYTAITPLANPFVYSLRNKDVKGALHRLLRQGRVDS
In short: as §1

UniProt Q8VGX3 = target: T4, UniProt Q8VGX3
T4 sequence (whole entry): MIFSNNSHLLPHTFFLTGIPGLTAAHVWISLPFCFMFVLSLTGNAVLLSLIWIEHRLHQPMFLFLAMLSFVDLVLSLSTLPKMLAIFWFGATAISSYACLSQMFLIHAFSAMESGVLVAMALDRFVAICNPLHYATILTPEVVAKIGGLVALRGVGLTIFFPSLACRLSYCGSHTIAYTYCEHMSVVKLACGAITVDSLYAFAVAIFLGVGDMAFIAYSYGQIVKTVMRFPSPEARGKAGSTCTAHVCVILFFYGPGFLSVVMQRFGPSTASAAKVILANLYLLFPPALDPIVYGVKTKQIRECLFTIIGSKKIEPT
In short: as §1

UniProt Q8VGX5 = target: T5, UniProt Q8VGX5
T5 sequence (whole entry): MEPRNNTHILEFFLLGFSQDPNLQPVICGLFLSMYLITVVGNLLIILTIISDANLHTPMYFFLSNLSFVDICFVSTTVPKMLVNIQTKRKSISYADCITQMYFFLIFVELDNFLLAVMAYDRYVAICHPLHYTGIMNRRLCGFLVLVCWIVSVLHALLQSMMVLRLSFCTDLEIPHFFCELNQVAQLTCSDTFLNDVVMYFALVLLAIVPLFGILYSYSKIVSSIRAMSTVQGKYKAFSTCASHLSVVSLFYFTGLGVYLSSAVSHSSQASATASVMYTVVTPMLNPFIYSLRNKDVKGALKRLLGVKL
In short: as §1

UniProt Q8VGZ2 = target: T6, UniProt Q8VGZ2
T6 sequence (whole entry): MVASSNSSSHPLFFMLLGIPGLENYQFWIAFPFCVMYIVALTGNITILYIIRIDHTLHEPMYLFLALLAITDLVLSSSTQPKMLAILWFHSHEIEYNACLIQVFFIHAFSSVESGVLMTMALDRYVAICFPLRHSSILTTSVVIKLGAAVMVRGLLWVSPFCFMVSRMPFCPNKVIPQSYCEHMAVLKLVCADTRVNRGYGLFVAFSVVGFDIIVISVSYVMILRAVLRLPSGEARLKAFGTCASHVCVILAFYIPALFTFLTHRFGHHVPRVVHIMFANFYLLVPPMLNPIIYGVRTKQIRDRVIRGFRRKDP
In short: as §1

UniProt Q8VGZ7 = target: T7, UniProt Q8VGZ7
T7 sequence (whole entry): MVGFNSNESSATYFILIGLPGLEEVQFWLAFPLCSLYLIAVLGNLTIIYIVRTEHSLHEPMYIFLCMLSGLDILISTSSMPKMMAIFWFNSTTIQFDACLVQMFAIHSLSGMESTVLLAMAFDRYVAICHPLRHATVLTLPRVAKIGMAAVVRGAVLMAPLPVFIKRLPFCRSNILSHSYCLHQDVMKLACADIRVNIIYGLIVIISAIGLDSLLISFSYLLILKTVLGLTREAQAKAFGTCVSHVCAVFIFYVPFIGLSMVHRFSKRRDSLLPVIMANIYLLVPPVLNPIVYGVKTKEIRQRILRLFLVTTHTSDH
In short: as §1

UniProt Q8VH16 = target: T8, UniProt Q8VH16
T8 sequence (whole entry): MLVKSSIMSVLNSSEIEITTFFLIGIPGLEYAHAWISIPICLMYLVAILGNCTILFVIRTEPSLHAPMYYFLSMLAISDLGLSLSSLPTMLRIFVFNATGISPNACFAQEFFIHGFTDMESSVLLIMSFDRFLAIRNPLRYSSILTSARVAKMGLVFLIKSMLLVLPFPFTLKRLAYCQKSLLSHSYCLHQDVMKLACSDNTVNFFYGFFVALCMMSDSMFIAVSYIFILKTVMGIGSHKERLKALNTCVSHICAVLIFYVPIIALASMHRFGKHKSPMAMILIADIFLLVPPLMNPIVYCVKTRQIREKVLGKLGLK
In short: as §1

UniProt Q8VH20 = target: T9, UniProt Q8VH20
T9 sequence (whole entry): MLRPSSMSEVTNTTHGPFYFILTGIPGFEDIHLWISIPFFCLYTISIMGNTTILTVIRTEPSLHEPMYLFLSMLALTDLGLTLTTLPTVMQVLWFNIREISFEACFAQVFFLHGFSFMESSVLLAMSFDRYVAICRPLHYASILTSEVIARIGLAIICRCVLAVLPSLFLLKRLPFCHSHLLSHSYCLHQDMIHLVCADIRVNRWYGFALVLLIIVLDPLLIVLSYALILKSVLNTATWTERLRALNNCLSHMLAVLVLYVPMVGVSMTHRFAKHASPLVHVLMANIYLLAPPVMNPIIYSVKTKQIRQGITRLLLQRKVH
In short: as §1

Measured: odorant receptor agonist call

Oc1ccccc1Br
inactive: all assays above

Cc1ccc(OC(=O)Cc2ccccc2)cc1
active: UniProt Q8VH20
inactive: all other assays above
